Each block holds one compound with its values, some of them ahead of it. Calls of active or inactive are those of the source. The rule behind the calls is not given here.
Assays:
[1] = molecular target: AH receptor-interacting protein (Homo sapiens) (UniProt O00170); experiment: Binding affinity to AIP in human NCI-H23 cells at 1 uM by mass spectrometry based pull down assay; type: cell-based
Outline: (§1)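 NCI-H23 or NCI-H358 cells were grown and lysed. Lysates were incubated overnight at 4 °C with 1 μM biotinylated covalent probe or DMSO, then pulled down on streptavidin beads. Proteins were run on polyacrylamide gels and stained with Coomassie. Bands were excised, digested and identified by mass spectrometry.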

[2] = molecular target: Nucleolin (Homo sapiens) (UniProt P19338); experiment: Binding affinity to NCL in human NCI-H358 cells at 1 uM by mass spectrometry based pull down assay; type: cell-based
[3] = molecular target: Thioredoxin-like protein 1 (Homo sapiens) (UniProt O43396); experiment: Binding affinity to TXNL1 in human NCI-H23 cells at 1 uM by mass spectrometry based pull down assay; type: cell-based
Thioredoxin-like protein 1 (Homo sapiens), sequence (O43396 whole entry): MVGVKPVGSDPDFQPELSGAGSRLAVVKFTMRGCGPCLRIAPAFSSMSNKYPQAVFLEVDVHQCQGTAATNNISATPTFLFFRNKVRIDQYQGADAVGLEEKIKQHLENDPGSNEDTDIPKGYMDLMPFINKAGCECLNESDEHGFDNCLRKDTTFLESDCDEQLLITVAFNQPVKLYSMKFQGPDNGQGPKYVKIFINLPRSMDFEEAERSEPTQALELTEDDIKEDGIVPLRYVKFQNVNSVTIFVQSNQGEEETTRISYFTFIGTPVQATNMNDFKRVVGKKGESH

[4] = molecular target: Coatomer subunit beta (Homo sapiens) (UniProt P53618); experiment: Binding affinity to COPB1 in human NCI-H358 cells at 1 uM by mass spectrometry based pull down assay; type: cell-based
[5] = molecular target: Medium-chain specific acyl-CoA dehydrogenase, mitochondrial (Homo sapiens) (UniProt P11310); experiment: Binding affinity to ACADM in human NCI-H358 cells at 1 uM by mass spectrometry based pull down assay; type: cell-based; outline: as §1
Medium-chain specific acyl-CoA dehydrogenase, mitochondrial (Homo sapiens), sequence (P11310 whole entry): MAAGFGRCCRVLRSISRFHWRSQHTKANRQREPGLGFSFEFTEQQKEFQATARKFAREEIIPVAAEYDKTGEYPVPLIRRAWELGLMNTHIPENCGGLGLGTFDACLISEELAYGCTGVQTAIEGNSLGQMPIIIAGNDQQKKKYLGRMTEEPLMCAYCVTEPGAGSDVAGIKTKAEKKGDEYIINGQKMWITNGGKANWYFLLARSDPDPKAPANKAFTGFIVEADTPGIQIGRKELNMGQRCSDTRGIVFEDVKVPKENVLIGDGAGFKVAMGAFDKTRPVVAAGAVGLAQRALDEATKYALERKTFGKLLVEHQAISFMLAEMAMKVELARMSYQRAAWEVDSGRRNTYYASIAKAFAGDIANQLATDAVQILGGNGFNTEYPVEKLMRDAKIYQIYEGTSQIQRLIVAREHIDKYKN

[6] = molecular target: Uracil-DNA glycosylase (Homo sapiens) (UniProt P13051); experiment: Binding affinity to UNG in human NCI-H358 cells at 1 uM by mass spectrometry based pull down assay; type: cell-based
Uracil-DNA glycosylase (Homo sapiens), sequence (P13051 whole entry): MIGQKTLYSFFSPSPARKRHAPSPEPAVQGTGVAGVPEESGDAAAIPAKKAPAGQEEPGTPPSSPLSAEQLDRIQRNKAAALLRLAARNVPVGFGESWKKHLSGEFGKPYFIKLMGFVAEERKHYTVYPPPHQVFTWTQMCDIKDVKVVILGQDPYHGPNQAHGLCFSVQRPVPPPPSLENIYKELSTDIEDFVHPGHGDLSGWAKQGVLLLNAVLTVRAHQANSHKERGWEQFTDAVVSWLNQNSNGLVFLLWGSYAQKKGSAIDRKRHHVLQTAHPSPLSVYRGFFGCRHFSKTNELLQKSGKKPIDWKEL

[7] = molecular target: ADP-ribosylation factor-like protein 8B (Homo sapiens) (UniProt Q9NVJ2); experiment: Binding affinity to ARL8B in human NCI-H23 cells at 1 uM by mass spectrometry based pull down assay; type: cell-based
ADP-ribosylation factor-like protein 8B (Homo sapiens), sequence (Q9NVJ2 whole entry, the tested form may be a part): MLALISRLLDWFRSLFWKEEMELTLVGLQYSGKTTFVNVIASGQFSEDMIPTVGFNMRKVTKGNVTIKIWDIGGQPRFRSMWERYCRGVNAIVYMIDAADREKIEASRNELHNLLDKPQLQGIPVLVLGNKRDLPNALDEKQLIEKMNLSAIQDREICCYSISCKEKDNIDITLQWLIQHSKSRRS

[8] = molecular target: TBC1 domain family member 15 (Homo sapiens) (UniProt Q8TC07); experiment: Binding affinity to TBC1D15 in human NCI-H358 cells at 1 uM by mass spectrometry based pull down assay; type: cell-based
TBC1 domain family member 15 (Homo sapiens), sequence (Q8TC07 whole entry, the tested form may be a part): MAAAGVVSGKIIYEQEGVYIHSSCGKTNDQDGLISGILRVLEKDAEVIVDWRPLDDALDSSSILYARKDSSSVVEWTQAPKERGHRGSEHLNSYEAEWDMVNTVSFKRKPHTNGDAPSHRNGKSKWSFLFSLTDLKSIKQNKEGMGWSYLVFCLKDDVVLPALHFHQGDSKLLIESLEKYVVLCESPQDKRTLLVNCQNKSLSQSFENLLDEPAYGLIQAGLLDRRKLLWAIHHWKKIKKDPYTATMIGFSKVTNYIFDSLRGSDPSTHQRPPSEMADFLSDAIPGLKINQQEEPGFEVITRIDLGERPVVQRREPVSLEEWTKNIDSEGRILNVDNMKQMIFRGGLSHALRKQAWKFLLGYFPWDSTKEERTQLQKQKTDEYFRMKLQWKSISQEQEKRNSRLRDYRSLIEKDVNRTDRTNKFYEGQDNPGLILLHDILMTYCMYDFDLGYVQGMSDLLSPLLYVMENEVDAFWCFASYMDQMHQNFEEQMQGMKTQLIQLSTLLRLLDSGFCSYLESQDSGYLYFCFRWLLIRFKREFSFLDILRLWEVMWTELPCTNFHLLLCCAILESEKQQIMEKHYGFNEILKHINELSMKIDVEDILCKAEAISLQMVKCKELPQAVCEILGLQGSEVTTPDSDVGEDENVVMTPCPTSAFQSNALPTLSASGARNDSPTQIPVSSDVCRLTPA

[9] = molecular target: 80S Ribosome (Homo sapiens) (UniProt P08865+P42677+P62753+P15880+P23396+P61247+P62701+P22090+P46782+P62081+P62241+P46781+P46783+P62280+P25398+P62277+P62263+P62841+P62244+P62249+P08708+P62269+P39019+P60866+P63220+P62266+P62847+P62851+P62854+P62979+P62857+P62273+P62861+P39023+P36578+P46777+Q02878+P18124+P62424+P62917+P32969+P27635+P62906+P62913+P30050+P26373+P40429+P50914+P61313+P18621+Q07020+Q02543+P84098+P46778+P35268+P62829+P62750+P83731+P61254+P61353+P46776+P46779+P47914+P62888+P62899+P62910+P49207+P42766+P18077+Q9Y3U8+P83881+P61927+P61513+P63173+P62891+P62945+P05388+P05386); experiment: Binding affinity to RPS24 in human NCI-H23 cells at 1 uM by mass spectrometry based pull down assay; type: cell-based
[10] = molecular target: Polyadenylate-binding protein 4 (Homo sapiens) (UniProt Q13310); experiment: Binding affinity to PABPC4 in human NCI-H23 cells at 1 uM by mass spectrometry based pull down assay; type: cell-based
Polyadenylate-binding protein 4 (Homo sapiens), sequence (Q13310 whole entry): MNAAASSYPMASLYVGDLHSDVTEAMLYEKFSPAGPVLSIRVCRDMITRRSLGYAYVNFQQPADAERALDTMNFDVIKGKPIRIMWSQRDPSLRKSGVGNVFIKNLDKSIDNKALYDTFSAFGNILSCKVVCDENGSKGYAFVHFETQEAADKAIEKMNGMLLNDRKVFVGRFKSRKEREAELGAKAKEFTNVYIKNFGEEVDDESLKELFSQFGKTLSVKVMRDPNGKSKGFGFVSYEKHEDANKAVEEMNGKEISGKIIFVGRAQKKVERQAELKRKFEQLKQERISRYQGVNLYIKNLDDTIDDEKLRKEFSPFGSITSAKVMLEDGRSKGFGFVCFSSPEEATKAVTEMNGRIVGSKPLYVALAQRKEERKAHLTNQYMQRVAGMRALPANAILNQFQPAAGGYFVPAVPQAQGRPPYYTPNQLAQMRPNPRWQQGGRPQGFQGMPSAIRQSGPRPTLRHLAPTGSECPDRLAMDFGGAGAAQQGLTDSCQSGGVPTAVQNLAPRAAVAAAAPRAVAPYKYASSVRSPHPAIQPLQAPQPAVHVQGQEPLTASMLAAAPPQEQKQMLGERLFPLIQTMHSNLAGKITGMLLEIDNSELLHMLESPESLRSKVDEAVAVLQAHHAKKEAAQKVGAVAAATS

[11] = molecular target: Ras-related protein Rab-22A (Homo sapiens) (UniProt Q9UL26); experiment: Binding affinity to RAB22A in human NCI-H358 cells at 1 uM by mass spectrometry based pull down assay; type: cell-based
Ras-related protein Rab-22A (Homo sapiens), sequence (Q9UL26 whole entry): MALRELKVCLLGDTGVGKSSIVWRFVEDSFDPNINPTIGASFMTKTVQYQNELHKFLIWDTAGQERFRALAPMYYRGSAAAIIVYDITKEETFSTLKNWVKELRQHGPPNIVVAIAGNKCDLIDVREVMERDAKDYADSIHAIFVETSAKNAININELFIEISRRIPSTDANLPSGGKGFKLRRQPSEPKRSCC

[12] = molecular target: Testis-expressed protein 264 (Homo sapiens) (UniProt Q9Y6I9); experiment: Binding affinity to TEX264 in human NCI-H23 cells at 1 uM by mass spectrometry based pull down assay; type: cell-based
Testis-expressed protein 264 (Homo sapiens), sequence (Q9Y6I9 whole entry): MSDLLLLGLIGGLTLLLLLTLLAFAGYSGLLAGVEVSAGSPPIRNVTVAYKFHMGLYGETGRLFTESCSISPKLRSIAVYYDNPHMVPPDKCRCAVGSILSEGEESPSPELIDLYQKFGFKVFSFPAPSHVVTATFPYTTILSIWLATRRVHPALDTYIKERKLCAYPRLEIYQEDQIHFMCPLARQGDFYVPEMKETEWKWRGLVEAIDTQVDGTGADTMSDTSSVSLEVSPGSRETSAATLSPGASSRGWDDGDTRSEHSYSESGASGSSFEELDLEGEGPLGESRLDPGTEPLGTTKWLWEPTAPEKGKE

[13] = molecular target: Importin-5 (Homo sapiens) (UniProt O00410); experiment: Binding affinity to IPO5 in human NCI-H358 cells at 1 uM by mass spectrometry based pull down assay; type: cell-based
[14] = molecular target: Cyclin-dependent kinase 5 (Homo sapiens) (UniProt Q00535); experiment: Binding affinity to CDK5 in human NCI-H358 cells at 1 uM by mass spectrometry based pull down assay; type: cell-based
[15] = molecular target: ATP-citrate synthase (Homo sapiens) (UniProt P53396); experiment: Binding affinity to ACLY in human NCI-H23 cells at 1 uM by mass spectrometry based pull down assay; type: cell-based; outline: as §1
[16] = molecular target: Poly(rC)-binding protein 1 (Homo sapiens) (UniProt Q15365); experiment: Binding affinity to PCBP1 in human NCI-H23 cells at 1 uM by mass spectrometry based pull down assay; type: cell-based
[17] = molecular target: Beclin-1 (Homo sapiens) (UniProt Q14457); experiment: Binding affinity to BECN1 in human NCI-H23 cells at 1 uM by mass spectrometry based pull down assay; type: cell-based
Beclin-1 (Homo sapiens), sequence (Q14457 whole entry): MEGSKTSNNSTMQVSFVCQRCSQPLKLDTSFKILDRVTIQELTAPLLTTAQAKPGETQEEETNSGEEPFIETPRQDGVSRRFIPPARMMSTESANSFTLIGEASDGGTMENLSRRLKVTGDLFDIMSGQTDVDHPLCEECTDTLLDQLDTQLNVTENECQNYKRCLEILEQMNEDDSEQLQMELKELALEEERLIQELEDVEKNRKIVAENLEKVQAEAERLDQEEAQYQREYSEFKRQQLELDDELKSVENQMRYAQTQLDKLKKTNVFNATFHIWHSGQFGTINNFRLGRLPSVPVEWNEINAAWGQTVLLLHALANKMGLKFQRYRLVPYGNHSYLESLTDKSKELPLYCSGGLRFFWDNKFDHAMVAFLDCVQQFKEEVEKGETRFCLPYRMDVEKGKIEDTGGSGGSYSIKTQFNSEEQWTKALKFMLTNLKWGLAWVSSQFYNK

[18] = molecular target: COP9 signalosome complex subunit 8 (Homo sapiens) (UniProt Q99627); experiment: Binding affinity to COPS8 in human NCI-H23 cells at 1 uM by mass spectrometry based pull down assay; type: cell-based
COP9 signalosome complex subunit 8 (Homo sapiens), sequence (Q99627 whole entry, one chain of several): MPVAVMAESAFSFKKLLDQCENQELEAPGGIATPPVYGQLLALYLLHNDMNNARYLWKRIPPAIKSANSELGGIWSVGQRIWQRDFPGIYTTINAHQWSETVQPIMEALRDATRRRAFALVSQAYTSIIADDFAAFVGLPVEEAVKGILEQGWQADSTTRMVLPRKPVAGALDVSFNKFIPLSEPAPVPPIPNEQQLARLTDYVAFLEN

[19] = system: NCI-H358; experiment: Binding affinity to XRCC5 in human NCI-H358 cells at 1 uM by mass spectrometry based pull down assay; type: cell-based
[20] = molecular target: Delta-1-pyrroline-5-carboxylate synthase (Homo sapiens) (UniProt P54886); experiment: Binding affinity to ALDH18A1 in human NCI-H358 cells at 1 uM by mass spectrometry based pull down assay; type: cell-based; outline: as §1
Delta-1-pyrroline-5-carboxylate synthase (Homo sapiens), sequence (P54886 whole entry): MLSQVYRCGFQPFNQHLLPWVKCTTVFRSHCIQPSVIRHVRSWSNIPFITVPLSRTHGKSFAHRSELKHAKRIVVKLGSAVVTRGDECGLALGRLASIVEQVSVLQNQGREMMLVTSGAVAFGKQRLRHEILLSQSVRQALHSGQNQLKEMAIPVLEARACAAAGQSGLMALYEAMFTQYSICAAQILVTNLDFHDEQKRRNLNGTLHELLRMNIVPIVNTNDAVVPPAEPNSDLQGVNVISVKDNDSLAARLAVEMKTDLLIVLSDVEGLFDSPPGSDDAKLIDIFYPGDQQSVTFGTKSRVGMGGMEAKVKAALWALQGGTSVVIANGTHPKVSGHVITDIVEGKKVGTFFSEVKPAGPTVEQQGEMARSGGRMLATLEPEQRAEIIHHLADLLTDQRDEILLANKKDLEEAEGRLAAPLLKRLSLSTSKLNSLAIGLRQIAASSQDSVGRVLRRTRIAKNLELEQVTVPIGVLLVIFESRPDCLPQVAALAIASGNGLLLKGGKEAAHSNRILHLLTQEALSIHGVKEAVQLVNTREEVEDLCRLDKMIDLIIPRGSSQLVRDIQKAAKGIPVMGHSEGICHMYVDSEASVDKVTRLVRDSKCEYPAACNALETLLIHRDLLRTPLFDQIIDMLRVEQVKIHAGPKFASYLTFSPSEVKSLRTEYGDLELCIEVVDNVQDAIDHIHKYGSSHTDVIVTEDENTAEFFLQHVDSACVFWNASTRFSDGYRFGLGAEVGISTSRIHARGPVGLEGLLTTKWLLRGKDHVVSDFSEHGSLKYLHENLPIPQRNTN

[21] = molecular target: Deaminated glutathione amidase (Homo sapiens) (UniProt Q86X76); experiment: Binding affinity to NIT1 in human NCI-H358 cells at 1 uM by mass spectrometry based pull down assay; type: cell-based
[22] = system: NCI-H358; experiment: Binding affinity to PTGES3L-AARSD1 in human NCI-H358 cells at 1 uM by mass spectrometry based pull down assay; type: cell-based
[23] = molecular target: RuvB-like 2 (Homo sapiens) (UniProt Q9Y230); experiment: Binding affinity to RUVBL2 in human NCI-H358 cells at 1 uM by mass spectrometry based pull down assay; type: cell-based
[24] = molecular target: Platelet-derived growth factor receptor alpha (Homo sapiens) (UniProt P16234); experiment: Inhibition of human PDGFRA (575 to 1002 residues) expressed in mammalian expression system assessed as enzyme activity at 10 uM by KINOMEScan assay relative to control; set-up: scale not given: the % may be the effect or the level left
Outline: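 In vitro ATP-site competition binding assay across a panel of 456 kinases, with compound tested at 1 and 10 μM.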

[25] = molecular target: Cyclin-dependent kinase-like 2 (Homo sapiens) (UniProt Q92772); experiment: Inhibition of human CDKL2 (1 to 327 residues) expressed in bacterial expression system assessed as enzyme activity at 10 uM by KINOMEScan assay relative to control; set-up: scale not given: the % may be the effect or the level left
Outline: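 In vitro ATP-site competition binding assay (KinomeScan) across a panel of 456 kinases. Compound was tested at 1 and 10 μM. The read-out is the binding inhibition score relative to control.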

[26] = molecular target: Cyclin-dependent kinase 20 / CCRK (Homo sapiens) (UniProt Q8IZL9); experiment: Inhibition of CCRK in human SKCO1 cells at 1 uM after 4 hrs using biotin labeled DLKPANLLISASGQLK probe by mass-spectrometric analysis relative to control
Cyclin-dependent kinase 20 / CCRK (Homo sapiens), sequence (Q8IZL9 whole entry, looked up): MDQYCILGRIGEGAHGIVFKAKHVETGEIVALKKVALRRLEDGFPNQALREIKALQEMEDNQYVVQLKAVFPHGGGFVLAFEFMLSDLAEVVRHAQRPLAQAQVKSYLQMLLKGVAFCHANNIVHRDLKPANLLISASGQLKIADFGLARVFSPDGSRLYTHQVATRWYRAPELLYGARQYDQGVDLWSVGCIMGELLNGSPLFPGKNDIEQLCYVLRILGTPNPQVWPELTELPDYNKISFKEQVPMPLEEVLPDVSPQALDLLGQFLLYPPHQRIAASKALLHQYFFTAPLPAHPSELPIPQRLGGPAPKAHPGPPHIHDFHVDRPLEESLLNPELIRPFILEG

Activity [1]: Active
Activity [2]: Active
Activity [3]: Active
Activity [4]: Active
Activity [5]: Active
Activity [6]: Active
Activity [7]: Active
Activity [8]: Active
Activity [9]: Active
Activity [10]: Active
Activity [11]: Active
Activity [12]: Active
Activity [13]: Active
Activity [14]: Active
Activity [15]: Active
Activity [16]: Active
Activity [17]: Active
Activity [18]: Active
Activity [20]: Active
Activity [21]: Active
Activity [23]: Active
SMILES: C=CC(=O)Nc1ccccc1Nc1nc(Nc2ccc(N3CCN(CCOCCOCCOCCNC(=O)CCCC[C@@H]4SC[C@@H]5NC(=O)N[C@@H]54)CC3)cc2)ncc1Cl
Activity [19]: Active
Activity [22]: Active

SMILES: COc1cc(O)c2c(c1)/C=C/C[C@H](O)[C@H](O)C(=O)/C=C\C[C@H](C)OC2=O
Activity [24]: 1.4%
Activity [25]: 8.6%

SMILES: C=CC(=O)Nc1ccccc1Oc1nc(Nc2cnn(CCOC)c2)ncc1Cl
inhibition [26]: -9%

Reference: ChEMBL document CHEMBL4118021, “Studies of TAK1-centered polypharmacology with novel covalent TAK1 inhibitors” (Bioorg Med Chem, 2017)
